High-throughput results: PubChem BioAssay, The Scripps Research Institute Molecular Screening Center
GPR7 antag: human neuropeptides B/W receptor 1 antagonism | P48145 | GPR7-expressing cells, fluorescence antagonist assay | inhibition, % at 4.4 µM | 290,000 compounds, 1.1% hits; in the data active = inhibition above about 16%, passing the limit was not always enough;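 also: cells stimulated with the agonist NPW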
OX1R antag-1: human HCRTR1 antagonism. O43613. CHO/OX1R cells, Fluo-8 calcium fluorescence, orexin A. inhibition, % at 5 µM. 330,000 compounds, 0.43% hits;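 active = inhibition above its plate's threshold, mean inhibition of all tested compounds on the plate plus 3 SD, cut at about 37% in these data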
Target sequence (O43613 whole entry, looked up): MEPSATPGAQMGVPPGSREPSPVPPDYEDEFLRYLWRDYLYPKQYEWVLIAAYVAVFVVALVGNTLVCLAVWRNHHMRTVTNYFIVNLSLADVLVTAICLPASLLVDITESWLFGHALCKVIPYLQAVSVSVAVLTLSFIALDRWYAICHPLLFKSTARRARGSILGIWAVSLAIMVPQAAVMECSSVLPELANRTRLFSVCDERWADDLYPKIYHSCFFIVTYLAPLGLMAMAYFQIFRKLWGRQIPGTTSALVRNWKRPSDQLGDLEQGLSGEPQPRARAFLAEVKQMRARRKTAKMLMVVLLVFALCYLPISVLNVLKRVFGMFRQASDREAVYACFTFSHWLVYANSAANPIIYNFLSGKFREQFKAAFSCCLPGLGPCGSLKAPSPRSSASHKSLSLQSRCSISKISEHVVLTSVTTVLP
TAAR1 agonist: agonists of human TAAR1; Q96RJ0; CHO RD-HGA16 TAAR1, Fluo-8 calcium fluorescence; vehicle wells 0%, saturating PEA agonist 100%; activation, % at 3 µM; 360,000 compounds, 0.99% hits;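 active = activation above the mean activation of all test compounds in the run plus 3 SD, cut at about 38% in these data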
Target sequence (Q96RJ0 whole entry, looked up): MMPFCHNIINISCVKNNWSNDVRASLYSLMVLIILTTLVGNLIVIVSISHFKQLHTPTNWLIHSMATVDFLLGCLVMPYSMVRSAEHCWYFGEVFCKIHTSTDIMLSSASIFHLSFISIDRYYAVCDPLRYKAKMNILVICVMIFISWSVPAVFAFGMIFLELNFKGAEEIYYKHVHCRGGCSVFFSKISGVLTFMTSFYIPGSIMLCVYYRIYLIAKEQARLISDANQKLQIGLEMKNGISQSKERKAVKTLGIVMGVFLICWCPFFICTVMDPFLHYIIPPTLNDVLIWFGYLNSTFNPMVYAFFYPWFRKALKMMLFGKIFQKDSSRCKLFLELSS
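test system = CHO RD-HGA16 cells carrying human TAAR1 plus Gα16 | schedule = 17-24 h seeding, 75 min 37 °C dye, 30 min RT | compound dosing = 3 µM single concentration | control set = DMSO and PEA EC100 | replicates = n 1 | signal = Fluo-8 fluorescence, 5 s baseline then 140 s kinetic read | measure = percent activation vs PEA EC100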
CHO parental Ca: counter-screen for OX1R antagonists: effect in parental CHO cells. parental CHO-K1, ATP-induced calcium, Fluo-8 fluorescence. inhibition, % at 5.6 µM. 330,000 compounds, 0.63% hits;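 active = inhibition above that plate's mean sample inhibition plus 3 SD, cut at about 26% in these data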
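Material: parental CHO cells / Compound: single nominal dose of 5.6 µM per compound / Signal: Fluo-8 fluorescence / Replicates: singlicate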
TAAR1 antag: antagonists of human TAAR1; Q96RJ0; CHO RD-HGA16 TAAR1, Fluo-8 calcium fluorescence, antagonist; inhibition, % at 3 µM; 360,000 compounds, 1.5% hits; AID 624466;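 active = inhibition above a per-plate cutoff, the mean inhibition of test compounds on that plate plus 3 SD, cut at about 49% in these data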
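test system = CHO RD-HGA16 cells bearing hTAAR1 | replication = singlicate | controls = DMSO-only wells and EC80 β-PEA-stimulated wells | reagent = EC80 β-phenethylamine stimulus | read-out basis = percent inhibition of PEA-evoked calcium signal, max/basal emission ratio | schedule = seeding 17-24 h prior, 75-min 37 °C, 30-min RT dye loading | signal = kinetic Fluo-8 calcium fluorescence measurement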
OX1R antag-2: OX1R (human) antagonism | OX1R-expressing cells, FRET antagonist read-out | inhibition, % at 6.6 µM | 330,000 compounds, 1.8% hits | AID 485270; in the data active = inhibition mostly above about 38%, no sharp cut-off; inactive = mostly below about 40%
Of the large screens only hits and unclear results are named; the others gave an inactive call. This is a sample that favours compounds with a hit; in the whole collection about 4.6% have one here.

C=CCC[C@H](Cc1ccc(F)cc1)C(=O)OC[C@@H](Cc1c[nH]c2ccccc12)NC(=O)[C@@H](CC=C)CC(=O)N[C@@H](CO)Cc1ccccc1	none (no result: GPR7 antag)
CC(C)c1ccc(/C=C/C(=O)NC(=S)Nc2ccc(CN3CCOCC3)cc2)cc1	TAAR1 antag 66.7
Cc1cccc(-n2c(C)nc3c(cnn3-c3ccc(F)cc3)c2=O)c1	CHO parental Ca 35
Cc1ccc(S(=O)(=O)N(C)C)cc1NC(=O)C1CCCCN1S(=O)(=O)c1ccccc1 (stereo unspecified)	none (no result: GPR7 antag)
CCCC(c1nnnn1C(C)(C)CC)N1CCN(C2CCCC2)CC1 (stereo unspecified)	GPR7 antag 18.1
Cc1oc2c(c1C(=O)NCc1cccnc1)C(=O)c1ccccc1C2=O	OX1R antag-2 45.6 (no result: TAAR1 agonist, TAAR1 antag)
CCC(=O)NC(=S)Nc1ccc(NC(=O)c2ccc(OC)cc2)cc1	none
CCNC(=S)N1CCN(c2nc(-c3ccc(F)cc3)cs2)CC1	OX1R antag-1 47.9, CHO parental Ca 64.7
Oc1cc(Nc2ccccc2)cc2cccnc12	none (no result: GPR7 antag)
Cc1c(C(=O)NN)nn(-c2ccc(F)cc2)c(=O)c1C#N	OX1R antag-2 48
CCCCn1nnnc1C(c1ccccc1OC(F)(F)F)N1CCN(C/C=C/c2ccccc2)CC1 (stereo unspecified)	none (no result: GPR7 antag, OX1R antag-1, CHO parental Ca, OX1R antag-2)
COc1ccc(C2=Nc3ccccc3NC(=O)C2N(CCc2ccccc2)C(=O)c2cccs2)cc1 (stereo unspecified)	TAAR1 agonist 44 (no result: GPR7 antag, OX1R antag-1, CHO parental Ca, OX1R antag-2)
COc1cccc(-c2sc3ccc(OC)cc3c2-c2cnc(N3CCOCC3)nc2)c1	none (no result: GPR7 antag, OX1R antag-1, CHO parental Ca, OX1R antag-2)
COCCNc1nc(-c2ccccc2)nc2ccccc12	OX1R antag-2 46.5
O=C(Oc1ccccc1)c1ccccc1OS(=O)(=O)c1ccccc1	OX1R antag-1 61, CHO parental Ca 65
COCc1[nH]nc2c1C(c1ccc(OC)c(OC)c1)C(C#N)=C(N)O2 (stereo unspecified)	none
COc1cc(C(=S)N2CCOCC2)cc(OC)c1OC(=O)c1ccccc1[N+](=O)[O-]	OX1R antag-2 34
CC(C)c1ccc(NC(=O)C2CCCN2S(=O)(=O)c2ccccc2F)cc1 (stereo unspecified)	OX1R antag-2 37.2 (no result: GPR7 antag)
CSc1ncccc1C(=O)Nc1ccc(F)c(F)c1F	GPR7 antag 15
CC(C)n1c(NCCc2ccccc2)nc2c1c(=O)n(C)c(=O)n2C	CHO parental Ca 39
Cc1ccc(S(=O)(=O)Nc2ccccc2-c2ccccc2NS(=O)(=O)c2ccc(C)cc2)cc1	TAAR1 antag 49.2
O=C(COC(=O)C1(c2ccc(Cl)cc2)CCCC1)NC1CCS(=O)(=O)C1 (stereo unspecified)	none
O=C(Nc1ccc2c(c1)OCCO2)C(=O)c1c[nH]c2ccccc12	TAAR1 antag 54, OX1R antag-2 50
Cc1cccc(-c2c3c(=O)n(C)c(=O)n(C)c3cn2C(C)C)c1	none
Cc1ccc(CNC(=O)Nc2ccc3c(c2)N(C)C(=O)CS3)cc1	none
CC(=O)Nc1cccc(-c2ccnc3c2CC(C)(C(=O)NCC2CC2)O3)c1 (stereo unspecified)	none (no result: GPR7 antag, OX1R antag-1, CHO parental Ca, OX1R antag-2)
Cc1ccc(NC(=O)CSc2nc3nc(C)c(Br)cc3[nH]2)cc1F	OX1R antag-2 45
Cc1[nH]c2ccccc2c1/C=N/NC(=O)c1cc(C(C)(C)C)[nH]n1	OX1R antag-2 38.1
O=C(O)c1cccc(Nc2ccc([N+](=O)[O-])c3nonc23)c1	OX1R antag-2 34.0
O=C(CNc1ccc2ccccc2c1)N/N=C/c1ccc([N+](=O)[O-])o1	CHO parental Ca 41, OX1R antag-2 46
O=C(/C=C/c1ccccc1)C1C(=O)c2ccccc2C1=O	none
CC(C)C(=O)Nc1ccc2nn(-c3ccccc3)nc2c1	OX1R antag-2 63
O=C(NCCNC(=O)Nc1ccc(Cl)cc1)Nc1ccc(Cl)cc1	none (no result: GPR7 antag, OX1R antag-1, CHO parental Ca, OX1R antag-2)
O=C1CC(C(=O)O)C(c2ccccc2)c2ccccc21 (stereo unspecified)	none (no result: GPR7 antag, OX1R antag-1, CHO parental Ca, OX1R antag-2)
C=CCC1(CC=C)CCCN1C(=O)c1cc(COc2cccc(OC)c2)on1	none
O=C(NCc1ccccc1)[C@H]1CCCN1C(=O)[C@H]1CCCN1C(=O)c1ccc(F)cc1	none (no result: GPR7 antag, OX1R antag-1, CHO parental Ca, OX1R antag-2)
Nc1ccc2ccccc2c1C(=O)c1ccccc1	none (no result: GPR7 antag, OX1R antag-1, CHO parental Ca, OX1R antag-2)
CCCNC(=O)N1C[C@H](O)COC[C@H]2O[C@@H](CC(=O)N[C@@H]3CCN(Cc4ccccc4)C3)CC[C@@H]21	none (no result: GPR7 antag, OX1R antag-1, CHO parental Ca, OX1R antag-2)
OC(c1cc(C(F)(F)F)nc2c(Cl)cc(Cl)cc12)C1CCCCN1 (stereo unspecified)	GPR7 antag 45
COc1ccccc1OCCCc1c(C)n[nH]c1C	none
COc1ccc(C2=NOC(C(=O)Nc3ccc4c(c3)OCCO4)C2)cc1OC (stereo unspecified)	none
OC(CNCCc1ccc(C(F)(F)F)cc1)COc1ccc2ccccc2c1 (stereo unspecified)	CHO parental Ca 48
Cc1nc(N)nc(N/N=C/c2ccccc2)n1	none
CC(C)n1c(CN(C)Cc2ccccc2)nc2c1c(=O)n(C)c(=O)n2C	CHO parental Ca 69, OX1R antag-2 54
C[C@]12c3[nH]c4ccccc4c3CCN1C(=O)C(CC(=O)NCCN1CCOCC1)C[C@@H]2C(=O)N1CCCCC1 (stereo partly specified)	none (no result: GPR7 antag)
CCOCCCn1c(=N)c(C(=O)NCCN2CCOCC2)cc2c(=O)n3cccc(C)c3nc21	OX1R antag-2 57
CCN(CC)CC(C)(C)COC(=O)c1oc2ccccc2c1C	none
CCCCCCCCC#Cc1nc(C)ccc1OC	CHO parental Ca 48 (no result: GPR7 antag)
Cc1sc2cc3c(c(C(=O)c4ccccc4)[n+]2c1C)-c1cccc2cccc-3c12	none
Cc1ccc(/C=C2\SC(=S)N(CCC(=O)N3CCCCC3)C2=O)cc1	none
Cc1ccc(NC(=O)Nc2ccc3c(c2)N(C)C(=O)CS3)cc1C	TAAR1 antag 50
COC(=O)C1=C(C)N(Cc2ccccc2)C(=S)NC1c1ccc(Br)cc1 (stereo unspecified)	none (no result: GPR7 antag, OX1R antag-1, CHO parental Ca, OX1R antag-2)
CCC(c1nnnn1Cc1cccs1)N1CCN(C2CCCC2)CC1 (stereo unspecified)	GPR7 antag 20.1
CN1OC[C@@H]2CN[C@H](c3cccc(Oc4ccccc4)c3)C[C@@H]21	none (no result: GPR7 antag, OX1R antag-1, CHO parental Ca, OX1R antag-2)
CC(Cc1cccs1)NC(=O)Nc1ccc(Cl)cc1 (stereo unspecified)	none
O=c1[nH][nH]c(C(F)(F)F)c1C=NCc1ccc(Cl)cc1	none
Cn1cc(C(=O)N/N=C/c2ccc3c(c2)OCO3)c2ccccc21	OX1R antag-2 43
O=c1c2ccccc2sn1-c1ccc(S(=O)(=O)N2CCCCC2)cc1	none
OC(c1cc(-c2ccc(Cl)cc2)nc2ccccc12)C1CCCCN1 (stereo unspecified)	GPR7 antag 63
CCOc1ccccc1NC(=O)CSc1nnc(-c2ccccc2Cl)n1Cc1ccco1	OX1R antag-2 69
COc1ccc(C)cc1NC(=O)C1CCCN(S(=O)(=O)c2cccs2)C1 (stereo unspecified)	OX1R antag-2 36.7
CCN(CC)C(=O)c1cccc2nc3ccccc3nc12	OX1R antag-2 72.1
